Compound activity as filed in PubChem.
PGC1a acetyl up: compounds raising PGC1a acetylation signal, primary screen, PGC1a modulator project, cell-based, U2OS, AlphaScreen, signal-increasing mode | overnight | 350,000 compounds, 0.21% hits | activation, % at 15.6 µM;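 active = every replicate reaching activation of at least 50%, whatever the mean replicate activation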;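 also: hits raise the AlphaScreen acetylation signal above neutral controls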
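System: Flag-PGC1a/GCN5 U2OS cells | Quantity: 7000 cells/well | Times: Overnight compound treatment, 37 °C | Measured by: AlphaScreen proximity luminescence, anti-acetyl-lysine antibody | Dosing: One concentration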
A number is an active result; . = inactive. Shown is part of a subset that was picked to be rich in hits.

SMILES | PGC1a acetyl up
C[C@@H]1CN([C@H](C)CO)C(=O)c2cc(C#CC(C)(C)O)cnc2O[C@H]1CN(C)C(=O)c1ccccc1F | .
O=S(=O)(c1ccc(NC(=S)NCc2cccnc2)cc1)N1CCCCC1 | 89
CCN(CC)C(=O)c1sc(NC(=O)c2ccncc2)c(C(=O)OC)c1C | .
COc1ccc(CCN2C(=O)CC(C(C)c3ccccc3)C2=O)cc1OC (stereo not drawn) | .
CCN(CC)C1CC(=O)N(c2ccc(Br)cc2)C1=O (stereo not drawn) | .
O=C(/C(=C/O)N=Nc1ccccc1)c1ccco1 | .
Cn1ncc2c(O/N=C(\N)c3ccc(C(C)(C)C)cc3)ncnc21 | .
O=C(c1ccc(F)cc1)N(C(=O)c1ccc(F)cc1)c1ncccn1 | .
O=C(Nc1nc2ccsc2c(=O)s1)C1CCC1 | .
O=C(Nc1ccc(OC(=O)c2ccccc2)c(-c2nc3ccccc3s2)c1)c1ccccc1 | 106
CC(=O)ON=C1C=CC(=C(C#N)c2ccccc2)C=C1 | .
CCCC1S/C(=N/N=C/c2ccc(C)cc2)N(Cc2ccc(OC)cc2)C1=O (stereo not drawn) | .
O=C(C1CCCO1)N1CCN(Cc2c(O)ccc3ccccc23)CC1 (stereo not drawn) | 191
Fc1cccc(CN2C[C@@H]3N[C@H](C2)[C@@H]3c2ccc(-c3cccc(F)c3)cc2)c1 | .
C[C@H]1CN([C@@H](C)CO)C(=O)CCCn2nncc2CO[C@@H]1CN(C)C(=O)Nc1ccccc1 | .
CC(=O)c1c(-c2ccccc2)[nH]c2ccccc12 | 60.5
COc1c(O)cc(O)c2c(=O)cc(-c3ccccc3)oc12 | 63.6
CN(C)c1ccc(Sc2ccc3nc(N)nc(N)c3c2)cc1 | .
Cc1cc(C)n2c(SCC(=O)NCc3ccco3)nnc2n1 | 62.5
Cc1nnnn1/C(=C\c1ccccc1)C(=O)OCC(=O)Nc1cccc(S(=O)(=O)N(C)C)c1 | 96.4
COc1ccc(S(=O)(=O)N(Cc2cc3ccc(OC)cc3[nH]c2=O)CC2COCCO2)cc1 (stereo not drawn) | .
Cc1noc(C)c1NC(=O)N[C@H]1C=C[C@H](CC(=O)NCc2ccc(Cl)c(Cl)c2)O[C@H]1CO | .
O=C(C[C@@H]1C=C[C@@H](NC(=O)CN2CCOCC2)[C@H](CO)O1)NC1CCCCC1 | .
O=C(NCc1ccc2c(c1)OCO2)c1ccc(NC(=O)C2CCCO2)cc1 (stereo not drawn) | 66
CC1(C)CC(=O)C(N=Nc2cc(Cl)c(Cl)c(Cl)c2)=C(O)C1 | .
SMILES | PGC1a acetyl up
C[C@H]1CN([C@@H](C)CO)S(=O)(=O)c2ccc(Br)cc2O[C@H]1CN(C)S(C)(=O)=O | .
COc1ccc(NC(=O)/C(Cl)=C(/Cl)S(=O)(=O)Cc2ccccc2)cn1 | .
Nc1nnc(CC(=O)N/N=C/c2ccccc2OCc2ccc(F)cc2)s1 | .
Cc1ccc(CC(=O)N2CCN(c3ccc([N+](=O)[O-])cc3)CC2)cc1 | 113
C=CCSc1nc2ccccc2n1C(=O)/C=C/c1cc(OC)c(OC)c(OC)c1 | 527
Clc1ccc(CSc2nnc(-c3cccnc3)n2Cc2ccco2)c(Cl)c1 | 74
CC1C(=O)CCCCCCCCCC2C1(N1CCOCC1)CS2(=O)=O (stereo not drawn) | 61.4
CCc1nnc(N/N=C/c2c(Cl)cccc2Cl)n1N | .
C=CCN=C1S/C(=C/c2ccc([N+](=O)[O-])cc2)C(=O)N1CC=C | .
Cc1cc(Sc2nnc(N)s2)c2ccccc2n1 | 59
O=C(/C=C/c1cccnc1)/C=C/c1cccnc1 | .
Cc1cnc(NC(=O)c2nn(C)cc2[N+](=O)[O-])s1 | 131
Cc1ccc(S(=O)(=O)Nc2ccccc2C(=O)NCc2cccnc2)cc1 | .
COc1ccc(-c2ccc(OC)cc2C(=O)O)cc1 | 70.2
CC1CCN(C(=O)COC(=O)c2ccc(Br)o2)CC1 | .
O=C(CSc1ccc(Cl)cc1)N/N=C/c1ccc([N+](=O)[O-])o1 | 92
CN(C)CCCN(C(=O)CCOc1ccccc1)c1nc2ccc(F)cc2s1 | .
Nc1c(C(=O)Nc2ccccc2)sc2ncc([N+](=O)[O-])cc12 | 84
COc1ccc(S(=O)(=O)N(C)C[C@H]2Oc3cc(C4=CCCC4)ccc3S(=O)(=O)N([C@H](C)CO)C[C@@H]2C)cc1 | .
Cc1cc(C)nc(NC(=O)NS(=O)(=O)Nc2ccc(Br)cn2)n1 | .
c1ccc(Sc2ccccn2)cc1 | .
CC(C)c1nnc(NC(=O)CCS(=O)(=O)c2nc(-c3cccs3)cc(C(F)(F)F)n2)s1 | 102.8
C=CS(=O)(=O)N(Cc1ccc(Cl)c(Cl)c1)C[C@@H](O)CO | 65
COC(=O)c1cc(Cl)c(NS(=O)(=O)c2ccccc2)cc1OC | .
CCN(CCCNC(=O)CN(C)S(=O)(=O)c1cccc2nsnc12)c1ccccc1 | 89
SMILES | PGC1a acetyl up
C(=C\c1ccccc1)/CN1CCN(C(c2ccnc3ccccc23)c2nnnn2C2CCCCC2)CC1 (stereo not drawn) | 64.7
Cc1cc(=O)[nH]c(NN=Cc2cc(Br)ccc2O)n1 | .
O=C(NCc1ccc2c(c1)OCO2)c1nc(S(=O)(=O)Cc2ccccc2)ncc1Cl | 73.7
CC(c1n[nH]c(=S)n1Cc1ccccc1)N(C)C (stereo not drawn) | .
COc1ccc(S(=O)(=O)N(C)C[C@@H]2Oc3ccc(NS(=O)(=O)c4cn(C)cn4)cc3C(=O)N([C@H](C)CO)C[C@@H]2C)cc1 | .
Cc1cc(/C=C\c2ccc3cc(N(C)C)ccc3[n+]2C)c(C)n1-c1ccccc1 | .
CCn1c(Cl)c(C=O)s/c1=N\S(=O)(=O)c1ccccc1 | .
Cc1c(/C=N/Nc2nc3ccccc3[nH]2)c2ccccc2n1C | 121
Cc1nnc2sc(-c3ccc(NC(=O)c4ccc(-c5ccc(Cl)cc5Cl)o4)cc3)nn12 | 98
COc1ccc(OC)c(-n2c(-c3ccc(C)cc3)n[nH]c2=S)c1 | 69.8
Cc1cc(=O)oc2cc(OCC(=O)OCC(=O)Nc3ccccc3F)ccc12 | .
O=S(=O)(C/C(=C/CO)S(=O)(=O)c1ccccc1)c1ccccc1 | 112
COc1cc(-c2nnn(CC#N)n2)ccc1OCc1ccccc1 | 211.6
N=c1sccn1CC(=O)Nc1ccccc1Sc1ccccc1 | .
CN(C)c1ccnc2sc(C(N)=O)c(N)c12 | .
CC(=O)Nc1ccc(Oc2sc(C(=O)c3ccccc3)c(N)c2C#N)cc1 | .
CN(C)c1ncnc2c1ccn2C1OC(CO)C(O)C1O (stereo not drawn) | .
